# Apaf-1 inh: inhibitors of human Apaf-1 apoptosome, primary screen, biochemical, DEVD-Rh110 fluorescence, uHTS | Apoptotic protease-activating factor 1 (Homo sapiens), O14727 | inhibition, % at 20 µM | reconstituted apoptosome caspase-3 activity | actives 0.71% (n = 330,000); active means inhibition of at least 40% at 20 µM;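 further: plate controls were DMSO wells for no effect and DEVD-CHO caspase inhibitor wells for full effect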
#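 System – cell-free apoptosome with Apaf-1, procaspase-3 and caspase-9 · Buffer or medium – pH 7.5 Hepes buffer with CHAPS, BSA, DTT · Also added – cytochrome c with DEVD-Rh110 · Times – 30 min compound preincubation, 50 min activation, room temperature · Technique – Rh110 fluorescence intensity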
# SENP8 block-1: human SENP8 protease inhibitors, primary screen, biochemical, fluorescence, Nedd8 protein substrate, uHTS; recombinant SENP8; inhibition, % at 20 µM; actives 0.64% (n = 360,000); in the data active means inhibition mostly above about 40%, no sharp cut-off; inactive means mostly below about 27%
# Target sequence (Q96LD8 whole entry, looked up): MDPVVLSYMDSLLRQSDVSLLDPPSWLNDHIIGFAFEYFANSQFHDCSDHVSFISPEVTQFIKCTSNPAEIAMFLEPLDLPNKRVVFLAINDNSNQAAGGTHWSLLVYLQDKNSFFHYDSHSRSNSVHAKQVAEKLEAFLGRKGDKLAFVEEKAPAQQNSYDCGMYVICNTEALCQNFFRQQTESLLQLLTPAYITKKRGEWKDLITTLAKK
# SENP6 block: SENP6 protease inhibitors, primary screen, biochemical, luminescence, uHTS. Sentrin-specific protease 6 (Homo sapiens), Q9GZR1. Recombinant SENP6 catalytic domain, aminoluciferin luminescence. inhibition, % at 10 µM. actives 1.8% (n = 330,000);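 active means inhibition above about 50% at the single tested dose, limit read from the data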;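 further: plate controls were DMSO wells with enzyme for no effect and DMSO wells lacking enzyme for full effect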
# SENP7 block: SENP7 protease inhibitors, primary screen, biochemical, luminescence, uHTS | recombinant SENP7, Z-RLRGG-aminoluciferin luminescence, 40 min | inhibition, % at 5 µM | AID 434973, 2010 | actives 1.5% (n = 330,000) | Sentrin-specific protease 7 (Homo sapiens), Q9BQF6;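 active means inhibition above about 50% at the single test dose, limit read from the data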;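 further: plate controls were DMSO with enzyme for no effect and no enzyme buffer wells for full effect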
# Target sequence (Q9BQF6 706-1050 limits assumed): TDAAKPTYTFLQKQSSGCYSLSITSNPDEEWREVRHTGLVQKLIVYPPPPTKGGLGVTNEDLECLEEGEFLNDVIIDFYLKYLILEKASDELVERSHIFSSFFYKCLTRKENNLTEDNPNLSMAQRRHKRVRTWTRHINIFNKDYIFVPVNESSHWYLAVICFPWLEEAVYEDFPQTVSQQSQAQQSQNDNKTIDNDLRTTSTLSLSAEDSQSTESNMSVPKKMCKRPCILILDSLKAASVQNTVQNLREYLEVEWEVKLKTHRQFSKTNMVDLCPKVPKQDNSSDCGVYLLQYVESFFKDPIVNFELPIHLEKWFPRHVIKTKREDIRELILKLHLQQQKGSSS
# SENP8 block-2: SENP8 protease inhibitors, primary screen, biochemical, luminescence; purified SENP8, Z-RLRGG-aminoluciferin cleavage; inhibition, % at 10 µM; actives 1.2% (n = 330,000); in the data active means inhibition above about 50%
# UBC13 inh: UBC13 polyubiquitin chain formation inhibitors, primary screen, biochemical, TR-FRET, uHTS | Ubiquitin-conjugating enzyme E2 N (Homo sapiens), P61088 | AID 485273, 2010 | inhibition, % at 20 µM | actives 0.47% (n = 330,000); in the data active means inhibition above about 45%, passing the limit was not always enough
# Target sequence (P61088 whole entry, looked up): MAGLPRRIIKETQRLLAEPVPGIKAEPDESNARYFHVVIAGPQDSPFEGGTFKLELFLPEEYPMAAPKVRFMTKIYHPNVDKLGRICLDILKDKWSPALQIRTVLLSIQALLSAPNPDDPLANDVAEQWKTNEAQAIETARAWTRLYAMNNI
# Casp3 UBC13 ctr: CASP3 inhibitor validation, counterassay for project on UBE2N polyubiquitination blockers, biochemical, one dose; shares compounds with UBC13 inh; Recombinant caspase-3, Caspase-Glo 3/7 luminescence, 60 min; inhibition, % at 20 µM; actives 4% (n = 1,400);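 active means mean inhibition across replicates above about 26%, limit read from the data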;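 further: plate controls were DMSO with caspase-3 for no effect and DMSO wells lacking enzyme for full effect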
# UBC13 confirm: UBC13 polyubiquitination inhibitors, single-point retest, confirmation, biochemical, TR-FRET, single concentration. actives 68% (n = 1,400). inhibition, % at 10 µM. shares compounds with UBC13 inh; in the data active means inhibition above about 45%
# Apaf-1 inh conf: Apaf-1 inhibitors, single-dose retest, confirmation, biochemical, fluorescence, DEVD-Rh110, 20 µM | AID 504614, 2011 | reconstituted apoptosome, caspase-3 DEVD-Rh110 fluorescence | actives 25% (n = 1,800) | inhibition, % at 20 µM | shares compounds with Apaf-1 inh;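 active means mean inhibition of at least 40% at 20 µM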;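 further: plate controls were DMSO wells for no effect and DEVD-CHO caspase inhibitor control wells for full effect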
# Rh110 quench: Rh110 fluorescence interference by putative Apaf-1 inhibitors, confirmation, artefact control for Apaf-1 inhibitor project, biochemical, 20 µM; shares compounds with Apaf-1 inh; quenched caspase reaction; activation (fluorescence interference), % at 20 µM; 1,800 tested, under 10 active; AID 504615, 2011;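 active means signal rise of 40% or more at 20 µM, treated as a fluorescence artifact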
# Fluor interf inh: fluorescence interference of Apaf-1 inhibitor hits, dose response, artefact control for Apaf-1 inhibitor project. IC50, µM. fluorescence interference counterscreen, Apaf-1 assay format. AID 588538, 2011. shares compounds with Apaf-1 inh. 460 tested, under 10 active; call rule not given here
# SENP8 conf: human SENP8 protease inhibitors, confirmation, biochemical, Nedd8 protein substrate, single concentration | actives 15% (n = 1,400) | shares compounds with SENP8 block-1 | purified SENP8, Nedd8-AMC/pro-Nedd8 cleavage fluorescence, 30 min | inhibition, % at 25 µM; in the data active means inhibition mostly above about 39%, no sharp cut-off; inactive means mostly below about 34%
# Numbers without * were called inactive; i = inactive; nt = no result shown. Compounds with a hit are over-represented: about 3% of the library has one in this group of screens.
SMILES,Apaf-1 inh,SENP8 block-1,SENP6 block,SENP7 block,SENP8 block-2,UBC13 inh,Apaf-1 inh conf,Rh110 quench,others
Cc1cc(C)c(S(=O)(=O)N2Cc3ccccc3-n3nncc3C2)c(C)c1,nt,1.2,nt,nt,nt,nt,nt,nt,
O=P1(NCCCl)OCCCN1CCCl (centres undefined),-6.3,15.5,-19.8,-2.3,-3.4,45.8*,nt,nt,Casp3 UBC13 ctr=3.7;UBC13 confirm=2.8
Clc1cccc(N2Cc3ccccc3-n3nncc3C2)c1,nt,8.9,nt,nt,nt,nt,nt,nt,
COc1cc2c(c(OC)c1OC)-c1ccc(O)c(=O)cc1[C@@H](N)CC2,-4.6,52.6*,-8.1,6.8,0.2,100.4*,nt,nt,Casp3 UBC13 ctr=0.7;UBC13 confirm=93.2*;SENP8 conf=-12.3
Nc1cc2nc3ccccc3nc2cc1N,62.4*,36.6,49.2,31.0,25.8,-118.4,51.5*,-9.4,Fluor interf inh=>100
NC(N)=N/N=C/c1cn(-c2ccccc2)nc1-c1cccs1,40.9*,-69.8,-18.0,-5.3,-24.0,78.8*,14.4,14.7,Casp3 UBC13 ctr=2.1;UBC13 confirm=85.1*
O=C(Nc1ccc(C(=O)O)cc1)Oc1ccc(N(CCCl)CCCl)cc1,nt,-3.3,nt,nt,nt,nt,nt,nt,
O=C(NCP(=O)(Oc1ccccc1)Oc1ccccc1)OCc1ccccc1,nt,0.1,nt,nt,nt,nt,nt,nt,
COC(=O)C(O)(c1c(C)[nH]n(-c2ccccc2)c1=O)C(F)(F)F (centres undefined),78.6*,63.1*,27.3,24.0,6.3,-37.1,52.3*,-6.8,Fluor interf inh=>100;SENP8 conf=87.1*
CCCCn1c(N)c(C(=O)OCC2CCCO2)c2nc3ccccc3nc21 (centres undefined),27.3,-282.3,-0.3,4.1,9.0,13.9,nt,nt,
CN(C)P1(=O)N(C)CCN1C,nt,14.2,nt,nt,nt,nt,nt,nt,
COc1ccc(OC(=O)N(C)C[C@@H]2OCc3cnnn3CCCC(=O)N([C@H](C)CO)C[C@H]2C)cc1,nt,6.7,nt,nt,nt,nt,nt,nt,
CCCCCCCSc1cc(OC)c(CCNC)cc1OC,25.4,23.7,-17.0,-8.1,-12.1,50.7*,nt,nt,Casp3 UBC13 ctr=-2.2;UBC13 confirm=62.1*
CCN(CC)C(=O)c1ccc(NC(=O)c2cccc(S(=O)(=O)N3CCN(C)CC3)c2)cc1,5.8,5.0,2.9,0.9,-5.6,-4.8,nt,nt,
CCOc1ccc2nc(N=Nc3c(O)[nH]c(=S)[nH]c3=O)sc2c1,28.0,40.1*,12.8,5.9,6.1,-348.7,nt,nt,SENP8 conf=2.3
COc1cc(CN2CC=C(c3ccc(F)cc3)CC2)cc(OC)c1,14.6,15.1,-10.6,-9.8,-11.3,-2.8,nt,nt,
COCCCNC(=O)c1c(NC(=O)c2ccccc2)n(Cc2ccccc2)c2nc3ccccc3nc12,33.0,-301.8,12.1,-9.2,8.8,48.7*,nt,nt,Casp3 UBC13 ctr=-0.7;UBC13 confirm=37.1
COC(=O)C1=C(c2ccc(OCc3ccccc3)cc2)C[C@@H]2CC[C@H]1N2C(=O)NC1CCN(Cc2ccccc2)CC1,57.7*,27.3,2.0,-2.8,-6.8,55.0*,22.6,10.0,Casp3 UBC13 ctr=-3.4;UBC13 confirm=30.2
ClCCN(CCCl)c1ccc(C=Cc2ccncn2)cc1,nt,i,nt,nt,nt,nt,nt,nt,
O=C(NCC1=C(c2ccc3ccccc3c2)C[C@@H]2CC[C@H]1N2Cc1ccco1)c1nccs1,nt,-17.4,nt,nt,nt,nt,nt,nt,
O=C(NCC1=C(c2cccc3ccccc23)C[C@@H]2CC[C@H]1N2Cc1ccco1)c1cccs1,nt,10.6,nt,nt,nt,nt,nt,nt,
O=C1c2ccccc2-n2nnc(-c3ccccc3)c2C2c3cc(Br)ccc3CCN12 (centres undefined),nt,10.1,nt,nt,nt,nt,nt,nt,
O=[N+]([O-])c1ccc(N2CCNCC2)cc1N1CCCCCC1,12.5,47.8*,-11.5,-1.1,-3.8,-54.1,nt,nt,SENP8 conf=12.7
CCC(c1nnnn1Cc1ccccc1)N1CCC2(CC1)C(=O)NCN2c1ccccc1 (centres undefined),nt,21.6,nt,nt,nt,nt,nt,nt,
CC(C)COC(=O)c1ccccc1C(=O)OCC(C)C,-2.9,48.5*,-16.2,0.9,-1.6,7.3,nt,nt,SENP8 conf=7.7
SMILES,Apaf-1 inh,SENP8 block-1,SENP6 block,SENP7 block,SENP8 block-2,UBC13 inh,Apaf-1 inh conf,Rh110 quench,others
COc1ccc(C(=O)O)cc1OC,nt,44.6*,nt,nt,nt,nt,nt,nt,SENP8 conf=14.2
Cc1ncoc1C(=O)NCC1=C(c2ccc(S(C)(=O)=O)cc2)C[C@@H]2CC[C@H]1N2Cc1ccco1,nt,-26.9,nt,nt,nt,nt,nt,nt,
CC(C)C(O)(C(=O)OCC1=CCN2CCC(O)C12)C(C)O (centres undefined),nt,4.5,nt,nt,nt,nt,nt,nt,
Cc1nn(C)cc1/C=C1/CC2C3CC=C4CC(O)CCC4(C)C3CCC2(C)C1=O (centres undefined),12.3,46.8*,-1.8,-18.5,-1.6,4.7,nt,nt,SENP8 conf=10.2
CCOC(=O)Cn1cc([N+](=O)[O-])nc1[N+](=O)[O-],12.3,55.7*,-1.5,14.7,9.7,-8.4,nt,nt,SENP8 conf=23.7
COc1ccccc1CCNCc1cccc(C(F)(F)F)c1,-4.8,5.2,-24.4,-5.9,2.0,52.0*,nt,nt,Casp3 UBC13 ctr=-0.4;UBC13 confirm=9.9
CCC(C)C1NC(=O)C(NC(=O)C(CC(C)C)N(C)C(=O)C2CCCN2C(=O)C(C)O)C(C)OC(=O)C(Cc2ccc(OC)cc2)N(C)C(=O)C2CCCN2C(=O)C(CC(C)C)NC(=O)[C@H](C)C(=O)[C@H](C(C)C)OC(=O)CC1O (some centres undefined),nt,23.0,nt,nt,nt,nt,nt,nt,
Cc1cccc(N=C2c3cc([N+](=O)[O-])ccc3-c3c2cc([N+](=O)[O-])cc3[N+](=O)[O-])c1,nt,94.2*,nt,nt,nt,nt,nt,nt,SENP8 conf=23.3
CN1C[C@H](CO)C=C2c3cccc4[nH]cc(c34)C[C@H]21,29.7,-186.0,44.6,30.4,9.7,-77.4,nt,nt,

# Assay outcomes (PubChem BioAssay)
